Test results taken from ChEMBL document CHEMBL1127785, “[[omega-(Heterocyclylamino)alkoxy]benzyl]-2,4-thiazolidinediones as potent antihyperglycemic agents” (1994).
Calls of active or inactive are those of the source. The calls are words filed in the database; no cut-off is given here.

Experiments:
Mus musculus [1] = assay: Percent reduction in area under glucose tolerance curve at 100 uM/kg dose in diet of mice.; type: functional
Method in brief: (§1)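 C57 Bl/6 ob/ob mice, 9–10 weeks old at purchase, 6–8 per group, kept at 26 ± 2 °C on a 12 h light/dark cycle. Compound was mixed into powdered diet, given fresh daily for 8 days. Mice were then fasted 5 h and given oral glucose 3 g/kg. Tail blood glucose was measured at 0, 45, 90 and 135 min by hexokinase/G6PDH. Read-out is % AUC reduction vs controls (trapezoid rule), Student's t-test.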

Mus musculus [2] = assay: Percent reduction in area under glucose tolerance curve (AUC) was determined at 100 umol/kg dose of diet in mice; IA = No significant activity; type: functional, organism-based; method in brief: as §1
Mus musculus [3] = assay: Percent reduction in area under glucose tolerance curve (AUC) was determined at 30 umol/kg dose of diet in mice; IA = No significant activity; type: functional, organism-based; method in brief: as §1
Mus musculus [4] = assay: Percent reduction in area under glucose tolerance curve at 300 uM/kg dose in diet of mice.; type: functional; method in brief: as §1
Mus musculus [5] = assay: Percent reduction in area under glucose tolerance curve (AUC) was determined at 1000 umol/kg dose of diet in mice; type: functional; method in brief: as §1
Mus musculus [6] = assay: Percent reduction in area under glucose tolerance curve (AUC) was determined at 10 umol/kg dose of diet in mice; IA = No significant activity; type: functional, organism-based; method in brief: as §1
Mus musculus [7] = assay: Percent reduction in area under glucose tolerance curve (AUC) was determined at 300 umol/kg dose of diet in mice; IA = No significant activity; type: functional, organism-based; method in brief: as §1
Mus musculus [8] = assay: Percent reduction in area under glucose tolerance curve (AUC) was determined at 3000 umol/kg dose of diet in mice; type: functional; method in brief: as §1
Mus musculus [9] = assay: Percent reduction in area under glucose tolerance curve (AUC) was determined at 3 umol/kg dose of diet in mice; IA = No significant activity; type: functional, organism-based; method in brief: as §1
Mus musculus [10] = assay: Percent reduction in area under glucose tolerance curve (AUC) was determined at 30 umol/kg dose of diet in mice; type: functional; method in brief: as §1
Mus musculus [11] = assay: Percent reduction in area under glucose tolerance curve (AUC) was determined at 10 umol/kg dose of diet in mice; type: functional; method in brief: as §1
Mus musculus [12] = species on record: Mus musculus; assay: No significant effect dose level on blood hemoglobin.; type: functional
Method in brief: (§2)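 Blood hemoglobin content was measured in C57 Bl/6 ob/ob mice after 8 days of compound given by dietary admixture. The value is the highest dose (µmol/kg of diet) with no significant reduction in blood hemoglobin.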

Mus musculus [13] = species on record: Mus musculus; assay: Antihyperglycemic potency dose producing approximately 25% reduction in area under glucose tolerance curve; type: functional; method in brief: as §1
Mus musculus [14] = assay: Percent reduction in area under glucose tolerance curve (AUC) was determined at 3 umol/kg dose of diet in mice; type: functional; method in brief: as §1
Mus musculus [15] = assay: Percent reduction in area under glucose10 umol/kg dose of diet in mice; type: functional; method in brief: as §1
[16] = Selectivity ratio for Antihyperglycemic potency dose and No significant effect dose; type: functional
Mus musculus [17] = assay: Percent reduction in area under glucose tolerance curve (AUC) was determined at 1000 umol/kg dose of diet in mice; IA = No significant activity; type: functional, organism-based; method in brief: as §1
Mus musculus [18] = species on record: Mus musculus; assay: No significant effect dose level on blood hemoglobin; type: functional; method in brief: as §2

Compound `CC(C)N(CCOc1ccc(CC2SC(=O)NC2=O)cc1)c1nc2ccccc2o1` (stereo not given) has a Reduction (Mus musculus [1]) of 20%.

In the case of `CN(CC(O)COc1ccc(CC2SC(=O)NC2=O)cc1)c1nc2ccccc2o1` (stereo not given), the Reduction (Mus musculus [2]) is reported as “Not significant”.

With `CN(CCOc1ccc(CCC2SC(=O)NC2=O)cc1)c1nc2ccccc2o1` (stereo not given) the Reduction (Mus musculus [2]) was “Not significant”.

In the case of `CN(CCOc1ccc(CC2SC(=O)NC2=O)cc1)c1ccc([N+](=O)[O-])cn1` (stereo not given), the Reduction (Mus musculus [3]) is reported as “Not significant”.

For `COc1cccc(N(C)CCOc2ccc(CC3SC(=O)NC3=O)cc2)n1` (stereo not given), the Reduction (Mus musculus [3]) was “Not significant” and the Reduction (Mus musculus [4]) was 35%.

In the case of `CN(CCOc1ccc(/C=C2\SC(=O)NC2=O)cc1)c1nc2ccccc2o1`, the Reduction (Mus musculus [4]) is reported as 30%.

In the case of `O=C1NC(=O)C(Cc2ccc(OCCNC(=S)Nc3ccccc3)cc2)S1` (stereo not given), the Reduction (Mus musculus [5]) is reported as 43%, the Reduction (Mus musculus [3]) is reported as “Not significant” and the Reduction (Mus musculus [1]) is reported as 10%.

For `CN(CCOc1ccc(CC2SC(=O)NC2=O)cc1)c1ccncc1` (stereo not given), the Reduction (Mus musculus [6]) was “Not significant”.

With `CN(CCOc1ccc(CC2SC(=O)NC2=O)cc1)/C(=N/c1ccccc1)NC#N` (stereo not given) the Reduction (Mus musculus [7]) was “Not significant”.

For `COc1ccc(NC(=O)NCCOc2ccc(CC3SC(=O)NC3=O)cc2)cc1` (stereo not given), the Reduction (Mus musculus [7]) was “Not significant”.

In the case of `CN(CCOc1ccc(CC2SC(=O)NC2=O)cc1)c1cnccn1` (stereo not given), the Reduction (Mus musculus [6]) is reported as “Not significant” and the Reduction (Mus musculus [1]) is reported as 46%.

In the case of `CCc1ccc(CCOc2ccc(CC3SC(=O)NC3=O)cc2)nc1` (stereo not given) [PIOGLITAZONE], the Reduction (Mus musculus [2]) is reported as “inactive”, the Reduction (Mus musculus [5]) is reported as 62% and the Reduction (Mus musculus [4]) is reported as 35%. For the same compound, the Reduction (Mus musculus [8]) was 63%.

For `Cc1nc(N(C)CCOc2ccc(CC3SC(=O)NC3=O)cc2)oc1C` (stereo not given), the Reduction (Mus musculus [9]) was “Not significant”, the Reduction (Mus musculus [10]) was 33% and the Reduction (Mus musculus [11]) was 16%.

Work on `CN(CCOc1ccc(CC2SC(=O)NC2=O)cc1)c1ccccn1` (stereo not given) [ROSIGLITAZONE] yielded a Dose (Mus musculus [12]) of 300 µM/kg, a Dose (Mus musculus [13]) of 3 µM/kg and a Reduction (Mus musculus [14]) of 17%. It also gave a Reduction (Mus musculus [10]) of 41%, a Reduction (Mus musculus [4]) of 61% and a Reduction (Mus musculus [15]) of 31%. It also gave a Reduction (Mus musculus [1]) of 56% and a Selectivity ratio [16] of 100.

With `CN(CCOc1ccc(CC2SC(=O)NC2=O)cc1)c1nccc(-c2ccccc2)n1` (stereo not given) the Reduction (Mus musculus [6]) was “Not significant”.

In the case of `CN(CCOc1ccc(CC2SC(=O)NC2=O)cc1)c1ccc(Cl)cn1` (stereo not given), the Reduction (Mus musculus [3]) is reported as “Not significant” and the Reduction (Mus musculus [4]) is reported as 44%.

In the case of `CN(CCOc1ccc(C2SC(=O)NC2=O)cc1)c1nc2ccccc2o1` (stereo not given), the Reduction (Mus musculus [17]) is reported as “inactive”.

In the case of `Cc1nc(N(C)CCOc2ccc(CC3SC(=O)NC3=O)cc2)sc1-c1ccccc1` (stereo not given), the Dose (Mus musculus [12]) is reported as under 300 µM/kg, the Dose (Mus musculus [13]) is reported as 3 µM/kg and the Reduction (Mus musculus [14]) is reported as 33%. The Reduction (Mus musculus [11]) was 27%, the Reduction (Mus musculus [1]) was 39% and the Selectivity ratio [16] was under 100.

Work on `O=C(NCCOc1ccc(CC2SC(=O)NC2=O)cc1)Nc1ccccc1` (stereo not given) yielded a Reduction (Mus musculus [5]) of 58% and a Reduction (Mus musculus [1]) of 21%.

With `CN1C(=O)SC(Cc2ccc(OCCN(C)c3nc4ccccc4o3)cc2)C1=O` (stereo not given) the Reduction (Mus musculus [2]) was “Not significant” and the Reduction (Mus musculus [5]) was 42%.

Compound `CN(CCOc1ccc(CC2SC(=O)NC2=O)cc1)c1ncc(-c2ccccc2)o1` (stereo not given) has a Reduction (Mus musculus [10]) of 22% and a Reduction (Mus musculus [11]) of 20%.

In the case of `Cc1cccc(N(C)CCOc2ccc(CC3SC(=O)NC3=O)cc2)n1` (stereo not given), the Reduction (Mus musculus [3]) is reported as “Not significant” and the Reduction (Mus musculus [4]) is reported as 33%.

Work on `Cc1csc(N(C)CCOc2ccc(CC3SC(=O)NC3=O)cc2)n1` (stereo not given) yielded a Reduction (Mus musculus [14]) of 14%, a Reduction (Mus musculus [10]) of 53% and a Reduction (Mus musculus [11]) of 28%.

For `Cc1c(C)c2c(c(C)c1O)CCC(C)(COc1ccc(CC3SC(=O)NC3=O)cc1)O2` (stereo not given) [TROGLITAZONE], the Dose (Mus musculus [18]) was 600 µM/kg, the Dose (Mus musculus [13]) was 400 µM/kg and the Reduction (Mus musculus [2]) was “inactive”. It also gave a Reduction (Mus musculus [4]) of 20%, a Selectivity ratio [16] of 1.5 and a Reduction (Mus musculus [8]) of 48%.

With `CN(CCCOc1ccc(CC2SC(=O)NC2=O)cc1)c1nc2ccccc2o1` (stereo not given) the Reduction (Mus musculus [2]) was “inactive” and the Reduction (Mus musculus [4]) was 32%.

For `CN(CCOc1ccc(CC2SC(=O)NC2=O)cc1)c1ccc(N)cn1` (stereo not given), the Reduction (Mus musculus [3]) was “Not significant”.

With `CN(CCOc1ccc(CC2OC(=O)NC2=O)cc1)c1nc2ccccc2o1` (stereo not given) the Reduction (Mus musculus [5]) was 52%, the Reduction (Mus musculus [3]) was “Not significant” and the Reduction (Mus musculus [4]) was 41%. For the same compound, the Reduction (Mus musculus [1]) was 23%.

In the case of `CN(CCOc1ccc(CC2SC(=O)NC2=O)cc1)c1nc2ccccc2o1` (stereo not given) [BRL-48482], the Dose (Mus musculus [12]) is reported as 30 µM/kg, the Dose (Mus musculus [13]) is reported as 3 µM/kg and the Reduction (Mus musculus [10]) is reported as 52%. For the same compound, the Reduction (Mus musculus [4]) was 42%, the Reduction (Mus musculus [1]) was 57% and the Selectivity ratio [16] was 10.
